Results pooled from the literature.
Lines come from different studies, so protocols differ.
Target: Cannabinoid receptor 2 (CNR2, Homo sapiens, UniProt P34972)
Observed: ligand displacement
Technique: radioligand

The Ki of `CCCC(C)(C)c1ccc2c(c1)OC(C)(C)[C@@H]1CC=C(C)C[C@@H]21` is reported as 0.0349 µM (cell membranes).
The Ki of `Cc1nonc1Cn1nnc2c(N3CC[C@H](O)C3)nc(C(C)(C)C)nc21` is reported as 0.011 µM (cell membranes).
The Ki of `CCCCCc1cc(O)c(C/C=C(\C)CCC=C(C)C)c(O)c1C(=O)O` is reported as greater than 10 µM (cell membranes).
`Cc1c(C(=O)Nc2ccc(C(F)(F)F)cn2)nc(-c2ccc(Cl)cc2Cl)n1-c1ccc(OS(=O)(=O)CCC(F)(F)F)cc1` gave a Ki of 0.0049 µM (cell membranes).
For `CCCCCn1c2ccccc2c2cc(C(=O)NCC3CCN(CC(=O)NC(C)(C)C)CC3)ccc21`, the Ki was greater than 5 µM.
The Ki of `CC/C(=C(\c1ccc(O)cc1)c1ccc(OCCN(C)C)cc1)c1ccccc1` is reported as 0.9 µM (cell membranes).
The Ki of `CCOC(=O)[C@](CC)(CCC[S+]([O-])CCOCCOCCNC(=O)OC(C)(C)C)NC(=O)c1ccc(C2CC2)c(Cc2ccc(F)cc2)n1` (stereo partly drawn) is reported as 0.029 µM (cell membranes).
For `CCCc1cc(O)c2c(c1)OC(C)(C)[C@@H]1CCC(C)=C[C@@H]21`, the Ki was 0.105 µM (cell membranes).
With `Cc1nc([C@@](C)(CC2CC2)NC(=O)c2cc(OCC(F)(F)F)c(C3CC3)cn2)no1` the Ki was 0.076 µM (cell membranes).
`CCOC(=O)[C@H](CSC)NC(=O)c1ccc(C2CC2)c(Cc2ccc(F)cc2)n1` gave a Ki of 0.0032 µM (cell membranes).
`CC1(C)C(C(=O)c2cn(CCCCCF)c3ccccc23)C1(C)C` has a Ki of 0.00213 µM (cell membranes).
`C=CCC(CC)(NC(=O)c1ccc(C2CC2)c(Cc2ccc(F)cc2)n1)C(=O)OCC` (stereo not drawn) has a Ki of 0.0008 µM (cell membranes).
For `CCCCCc1cc(O)c2c(c1)OC(C)(C)c1cc(O)c(C)cc1-2`, the Ki was 0.011 µM (cell membranes).
The Ki of `CCOC(=O)C(CC)(CCCSCCOCCOCCOCCNC(=O)OC(C)(C)C)NC(=O)c1ccc(C2CC2)c(Cc2ccc(F)cc2)n1` (stereo not drawn) is reported as 0.138 µM (cell membranes).
The Ki of `CCCCCc1cc2c(c(O)c1C(=O)O)C1C=C(C)CCC1C(C)(C)O2` (stereo not drawn) is reported as 1.65 µM (cell membranes).
